The record followed here is ChEMBL document CHEMBL1123636 (J Med Chem, 1987).

For orientation: IC50 means the concentration that inhibits the measured activity by half. A low value points to greater potency in that assay. As a reminder, the Ki is a measure of affinity in units of concentration, obtained from inhibition or displacement.

The species named for test [1] is Mus musculus. Kind of test: Opioid agonist potencies was determined by mouse vas deferens (MVD). It counts as functional.
Test [2] is filed under the species Cavia porcellus. Kind of test: Opioid agonist potencies was determined by electrically stimulated guinea pig ileum (GPI). It is filed as functional.
Test [3] deals with Mus musculus. Briefly: Analgesic potency (antinociceptive activity) (administered icv) at peak time of 20 min in male Swiss-Webster mice. It is filed as functional. In outline: (§1)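 Intracerebroventricular dosing in male Swiss-Webster mice. Antinociception scored by the acetic acid writhing test at the peak time of analgesia, 10 or 20 min after injection depending on compound.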

The species named for test [4] is Cavia porcellus. Briefly: Ke value for naloxone versus compound in the guinea pig ileum (GPI) in order to distinguish between mu- and delta-mediated effects. It is filed as functional. In short, it runs like this: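 Electrically stimulated guinea pig ileum. Naloxone antagonism measured against each agonist and expressed as a Ke, used to tell μ- from δ- or κ-mediated effects.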

For test [5], the target named is T1, Mu-type opioid receptor (Cavia porcellus, UniProt P97266). Briefly: Binding affinity of Opioid receptor mu 1 by the displacement of mu-selective [3H]DAGO from brain membrane preparations. In outline: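 Competitive displacement of the μ-selective radioligand [3H]DAGO from brain membrane preparations ([…]). Affinity taken from ligand displacement.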

In test [6] the test system is Mus musculus. Briefly: Analgesic potency (antinociceptive activity) (administered icv) at peak time of 10 min in male Swiss-Webster mice. It is filed as functional. In outline: as §1
For test [7], the target named is T1, Mu-type opioid receptor. Kind of test: Binding affinity of Opioid receptor mu 1 mu 1 by the displacement of mu-selective [3H]DAGO from brain membrane preparations.

Where a SMILES comes first, the peptide text is derived from it. Side-chain parts run from the residue outwards. The star is where a group is joined. Oxymorphamine(6α) = CN1CC[C@]23c4c5ccc(O)c4O[C@H]2[C@@H](N*)CC[C@@]3(O)[C@H]1C5

T1 sequence (P97266 whole entry): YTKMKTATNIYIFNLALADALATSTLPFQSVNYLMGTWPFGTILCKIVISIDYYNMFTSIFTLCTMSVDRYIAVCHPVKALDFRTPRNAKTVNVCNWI

With `CC(C)C[C@H](NC(=O)[C@H](Cc1ccccc1)NC(=O)CNC(=O)[C@H](CCC(=O)NCC(=O)NCC(=O)N[C@H]1CC[C@@]2(O)[C@H]3Cc4ccc(O)c5c4[C@@]2(CCN3C)[C@H]1O5)NC(=O)[C@@H](N)Cc1ccc(O)cc1)C(=O)O` (H-YE([Gly-Gly-Oxymorphamine(6α)])GFL-OH), the IC50 was 47.7 nM in test [1] and 57.2 nM in test [2]. Moreover, in test [3], the ED50 is 5 nM. The Ke in test [4] was found to be 1.32 nM. In test [5], this molecule displayed a Ki of 11.1 nM.

With `CC(C)C[C@H](NC(=O)[C@H](Cc1ccccc1)NC(=O)CNC(=O)[C@H](CCC(=O)N[C@H]1CC[C@@]2(O)[C@H]3Cc4ccc(O)c5c4[C@@]2(CCN3C)[C@H]1O5)NC(=O)[C@@H](N)Cc1ccc(O)cc1)C(=O)O` (H-YE(Oxymorphamine(6α))GFL-OH), the IC50 came out at 26.9 nM in test [1] and 7.5 nM in test [2]. In addition, the ED50 in test [3] is reported as 0.7 nM. This molecule also had a Ke in test [4] of 1.02 nM. The molecule further gave a Ki in test [5] of 19.1 nM.

For the molecule `CN1CC[C@]23c4c5ccc(O)c4O[C@H]2C(=O)CC[C@@]3(O)[C@H]1C5` [OXYMORPHONE], the ED50 in test [6] came to 24 nM.

H-YQGFL-OH: the IC50 in test [1] stood at 123 nM; in test [2], 210 nM. Moreover, affinity in test [7] was put at a Ki of 21.7 nM. This molecule came in with a Ke in test [4] of 1.63 nM. Further, the ED50 in test [6] was determined as 84 nM.

`CC(C)C[C@H](NC(=O)[C@H](Cc1ccccc1)NC(=O)CNC(=O)[C@H](CCC(=O)NCC(=O)NCC(N)=O)NC(=O)[C@@H](N)Cc1ccc(O)cc1)C(=O)O` (H-YE([Gly-Gly-NH2])GFL-OH): the IC50 in test [1] stood at 61.8 nM; in test [2] it was 597 nM. In test [4], this molecule had a Ke of 2.32 nM. For the same molecule, the ED50 in test [6] is reported as 60 nM. The Ki in test [5] turned out to be 52.9 nM.

In turn, `CC(C)C[C@H](NC(=O)[C@H](Cc1ccccc1)NC(=O)CNC(=O)CNC(=O)[C@@H](N)Cc1ccc(O)cc1)C(=O)O` [ENKEPHALIN] showed a Ke in test [4] of 1.53 nM.

As to `CC(=O)N[C@H]1CC[C@@]2(O)[C@H]3Cc4ccc(O)c5c4[C@@]2(CCN3C)[C@H]1O5`, the results for the IC50 in test [1] and in test [2] were 166 nM and 136 nM, respectively. The molecule further registered an ED50 in test [3] of 5.4 nM. The Ke in test [4] was 0.88 nM. For the same molecule, in test [5], the Ki came to 1.81 nM.

`CC(=O)NCC(=O)NCC(=O)N[C@H]1CC[C@@]2(O)[C@H]3Cc4ccc(O)c5c4[C@@]2(CCN3C)[C@H]1O5`: the IC50 came to 78 nM in test [1] and 82.3 nM in test [2]. This molecule also yielded an ED50 in test [3] of 3.1 nM. The molecule also had a Ke in test [4] of 1.55 nM. Also, the Ki in test [5] was 5.48 nM.
